# According to article PMC5125022 (ACS chemical neuroscience, 2016):
# Values joined by “and” are separate entries in the source; they are usually repeats but may differ in a detail not shown here. Equal entries are not always repeated. Where two headings read alike, the source gives them in different places.
# How the values were obtained:
# [1] = tested on: Longitudinal Muscle Myenteric Plexus (LMMP) preparations from the guinea pig ileum; assay: Electrical field stimulated contractions in LMMP preparations; format: cell-based; details: Figure 8A
# KOR [2] = target: T1, KOR (Homo sapiens, UniProt P41145); details: ref 9b, cited from earlier work
# [3] = tested on: circular muscle of the mouse colon; format: cell-based; details: for Inhibition of morphine-induced contractions: 1 nM antagonist, distal or proximal colon, data not shown; for Antagonism of morphine effects: Figure 6A; for Contractions induced by compound alone: concentrations up to 30 μM, distal and proximal colon preparations
# MOR [4] = target: T2, MOR (Mus musculus, UniProt P42866); details: Emax relative to full agonist DAMGO (100%), ref 9b; cited from earlier work
# KOR [5] = target: T1, KOR; assay: [35S]GTPγS-binding assay in KOR-expressing CHO cell line; format: biochemical
# Method in brief: (§1)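 CHO-cell membranes expressing DOR or KOR (10 µg protein) were incubated for 90 min at 30 °C in assay buffer. The mix held 10 µM GDP, 0.1 nM [35S]GTPγS, and varying test compound or a 3 µM full-agonist reference (SNC80 for DOR, U50,488H for KOR). Nonspecific binding used 10 µM unlabeled GTPγS. Reactions were stopped by rapid vacuum filtration through glass-fibre filters, and bound radioactivity was read by liquid scintillation. Assays ran in triplicate, with 3 independent determinations. EC50 and Emax came from nonlinear one-site fits.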
# Swiss Webster mice [6] = assay: Colonic bead expulsion assay; format: in vivo, mouse
# Swiss Webster mice [7] = assay: Warm water tail immersion; format: in vivo, mouse
# MOR [8] = target: T2, MOR; assay: [35S]GTPγS-binding assay in low MOR-expressing CHO cell line; format: biochemical
# Method in brief: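 Low-MOR-expressing CHO cell material was incubated for 90 min at 30 °C with varying test compound or 3 µM DAMGO (full-agonist reference). Nonspecific binding used 10 µM unlabeled GTPγS. Reactions were stopped by GF/B vacuum filtration, and bound radioactivity was read by scintillation counting. Triplicates gave 3 independent determinations. EC50 and Emax came from nonlinear one-site fits.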
# Swiss Webster mice [9] = assay: Charcoal gavage intestinal motility assay; format: in vivo, mouse
# DOR = DOR (Homo sapiens, UniProt P41143); assay: [35S]GTPγS-binding assay in DOR-expressing CHO cell line; format: biochemical
# Method in brief: as §1
# Swiss Webster mice [10] = assay: Acetic acid induced writhing assay; format: in vivo, mouse
# KOR [11] = target: T1, KOR; assay: Competitive radioligand binding, KOR; details: ratio of Ki KOR / Ki MOR
# Method in brief: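 Membranes from CHO cells stably expressing a single opioid receptor were incubated with test compound at various concentrations and either [3H]naloxone (MOR) or [3H]norBNI (KOR) for 1 h at 30 °C. Specific binding was the difference between binding without and with 10 µM naltrexone. IC50 came from linear regression of Hill plots, and Ki from Cheng-Prusoff. Selectivity is the KOR Ki/MOR Ki ratio, from three independent experiments.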
# [12] = Emax relative to full agonist U50,488H (100%)
# [13] = 10 nM antagonist, proximal colon, Figure 6C
# [14] = 100 nM antagonist, distal colon, Figure 6B
compound,measurement,setting,value
DAMGO [reference compound],pIC50 for inhibition of EFS contractions,[1],7.67 ± 0.03
"O=C(N[C@@H]1CC[C@@]2(O)[C@H]3Cc4ccc(O)c5c4[C@@]2(CCN3CC2CC2)[C@H]1O5)c1ccncc1 [NAP, 17-Cyclopropylmethyl-3,14beta-dihydroxy-4,5alpha-epoxy-6beta-(4'-pyridylcarboxamido)morphinan, reference compound]",% max of agonist,KOR [2]; [12],45.5 ± 4.4%
same,EC50,KOR [2]; [35S]GTPγS binding,28.8 ± 14.4 nM
same,Inhibition of morphine-induced contractions,[3],neither NAP nor BNAP showed significant inhibition
same,Antagonism of morphine effects,"[3]; 10 nM antagonist, distal colon",neither NAP nor BNAP showed significant antagonism
same,Morphine pD2 in the presence of antagonist,[3]; [13],5.9
same,Morphine pD2 in the presence of antagonist,[3]; [14],5.3
same,Contractions induced by compound alone,[3],Neither BNAP nor NAP alone at concentrations up to 30 μM induced contractions
same,% max of agonist,MOR [4],22.72 ± 0.84% and 22.7 ± 0.8%
"1-Benzyl-17-Cyclopropylmethyl-3,14β-dihydroxy-4,5α-epoxy-6β-[(4'-pyridyl)acetamido]morphinan [BNAP]",% max of agonist,KOR [5]; [12],45.9 ± 1.7%
same,EC50,KOR [5]; [35S]GTPγS binding,2.9 ± 1.1 nM
same,Bead expulsion time,"Swiss Webster mice [6]; BNAP alone 10 mg/kg, mice (naive 17 min)",43 min
same,Antagonism of morphine's effect on bead expulsion,Swiss Webster mice [6]; given with morphine or 5 or 15 min before morphine,no significant antagonism of morphine's effects was observed
same,Antinociceptive effect of compound alone,"Swiss Webster mice [7]; 1.0 μg/5 μL ICV, compared to morphine alone, mice, Figure 4",did not produce significant antinociception
same,Antagonism of morphine antinociception,"Swiss Webster mice [7]; 10 mg/kg s.c., any morphine dose tested, mice, Figure 3",did not significantly antagonize morphine antinociception
same,Antinociceptive effect of compound alone,"Swiss Webster mice [7]; 10 mg/kg s.c., mice, Figure 3",did not produce significant antinociceptive effects
same,Reversal of morphine antinociception,"Swiss Webster mice [7]; ICV, increasing concentrations, mice, Figure 4",dose dependent reversal of morphine antinociception
same,Dose giving complete reversal of morphine antinociception,"Swiss Webster mice [7]; ICV, mice, Figure 4",0.3 μg/5 μL
same,pIC50 for inhibition of EFS contractions,[1],7.86 ± 0.07
same,% max of agonist,MOR [8]; Emax relative to full agonist DAMGO (100%),14.6% and 14.6 ± 0.9%
same,EC50,MOR [8]; [35S]GTPγS binding,4.84 nM and 4.8 nM
same,Decrease of intestinal motility,"Swiss Webster mice [9]; charcoal gavage, mice, Figure 7B",1.5 fold
same,Reversal of morphine induced inhibition of intestinal motility,Swiss Webster mice [9]; mice,unable to reverse morphine induced inhibition of intestinal motility
same,Inhibition of morphine-induced contractions,[3],neither NAP nor BNAP showed significant inhibition
same,Antagonism of morphine effects,"[3]; 10 nM antagonist, distal colon",neither NAP nor BNAP showed significant antagonism
same,Morphine pD2 in the presence of antagonist,[3]; [13],5.9
same,Morphine pD2 in the presence of antagonist,[3]; [14],5.2
same,Change of morphine pD2 on raising the antagonist concentration,"[3]; 100 nM versus 10 nM antagonist, proximal colon",no further reduction of the morphine pD2
same,Contractions induced by compound alone,[3],Neither BNAP nor NAP alone at concentrations up to 30 μM induced contractions
same,% max of agonist,DOR; Emax relative to full agonist SNC80 (100%),9.2 ± 2.2%
same,EC50,DOR; [35S]GTPγS binding,108 ± 69 nM
same,Activity in hypernociceptive model of visceral pain,"Swiss Webster mice [10]; mice with 5-day 75 mg morphine pellet, Figure 9B",active at three fold lower concentration
same,Number of writhes,"Swiss Webster mice [10]; s.c., naive mice, Figure 9A",dose dependently reduced the number of writhes
same,Selectivity (κ/μ),KOR [11],4.6 (κ/μ)
"CN1CC[C@]23c4c5ccc(O)c4O[C@H]2[C@@H](O)C=C[C@H]3[C@H]1C5 [morphine, Morphine, reference compound]",Bead expulsion time,"Swiss Webster mice [6]; mouse, in vivo",75 min
same,Antinociception,"Swiss Webster mice [7]; mouse, in vivo",dose dependently induced antinociception
same,Decrease of intestinal motility,"Swiss Webster mice [9]; mouse, in vivo",3 fold
